Assays:
[1] = Clearance in human liver microsomes; assay type: ADME, Microsome; conditions: read-out: CLH
Procedure, shortened: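 Intrinsic clearance was measured in vitro in human liver microsomes and expressed per mg microsomal protein.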

[2] = target: T1, Mitogen-activated protein kinase 9 (Homo sapiens, UniProt P45984); assay: Ratio of IC50 for human JNK2 in presence of human serum to IC50 for human JNK2 in absence of human serum
Target sequence in this assay (P45984 whole entry, looked up): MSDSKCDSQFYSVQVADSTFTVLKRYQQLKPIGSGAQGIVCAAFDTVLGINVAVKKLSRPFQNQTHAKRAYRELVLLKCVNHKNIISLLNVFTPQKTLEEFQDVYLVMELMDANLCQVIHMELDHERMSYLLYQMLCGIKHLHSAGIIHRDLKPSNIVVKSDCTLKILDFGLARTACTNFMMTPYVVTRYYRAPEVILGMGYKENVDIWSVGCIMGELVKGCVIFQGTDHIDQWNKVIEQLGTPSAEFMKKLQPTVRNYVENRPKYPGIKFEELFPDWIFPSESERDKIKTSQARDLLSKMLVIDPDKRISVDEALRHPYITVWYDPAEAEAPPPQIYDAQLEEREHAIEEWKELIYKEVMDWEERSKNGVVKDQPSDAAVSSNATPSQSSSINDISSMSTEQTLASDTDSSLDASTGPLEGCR

[3] = target: c-Jun N-terminal kinase, JNK (Homo sapiens, UniProt P45983+P53779+P45984); assay: Inhibition of JNK in human SW1353 cells assessed as inhibition of TNFalpha-induced c-Jun phosphorylation incubated for 30 mins prior to TNFalpha induction measured after 20 mins; assay type: cell-based
Procedure, shortened: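 SW1353 cells were stimulated with TNFa, and the read-out was inhibition of phosphorylation of the downstream substrate c-Jun. Values are the mean of at least three experiments.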

[4] = target: Mitogen-activated protein kinase 8 (Homo sapiens, UniProt P45983)
[5] = target: T1, Mitogen-activated protein kinase 9
Target sequence in this assay (P45984 whole entry): as the sequence (P45984 whole entry, looked up) above

HCT-116 = assay: Cytotoxicity against human HCT116 cells assessed as cell viability by WST-1 reduction assay; assay type: cell-based
Procedure, shortened: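 Cytotoxicity was measured in an HCT-116 cell proliferation assay as reduction of WST-1 reagent. Values are the mean of at least three experiments.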

[6] = target: Cyclin-dependent kinase 2/cyclin E1 (Homo sapiens, UniProt P24941); assay: Inhibition of human recombinant CDK2/GST-tagged cyclin E expressed in baculovirus infected insect cells assessed as inhibition of 6XHis-tagged retinoblastoma protein (386 to 928) phosphorylation after 30 mins by scintillation counting analysis in presence of [gamma-33P]-ATP
Procedure, shortened: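 CDK2 activity was measured as phosphorylation of a 6-histidine-tagged truncated retinoblastoma protein (amino acids 386–928) using [γ-33P]ATP.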

Homo sapiens = organism: Homo sapiens; assay: Selectivity ratio of IC50 for human JNK2 to IC50 for human JNK1
Procedure, shortened: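 JNK1 and JNK2 activities were each measured as phosphorylation of GST-ATF2 (19–96) with [γ-33P]ATP, and IC50s were determined for each enzyme. The ratio is JNK2 IC50 over JNK1 IC50. IC50s are the mean of at least three experiments.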

[7] = target: Cyclin-dependent kinase 4/cyclin D1 (Homo sapiens, UniProt P11802); assay: Inhibition of human recombinant human GST-tagged CDK4/cyclin D1 expressed in baculovirus infected insect cells assessed as inhibition of 6XHis-tagged retinoblastoma protein (386 to 928) phosphorylation after 30 mins by scintillation counting analysis in presence of [gamma-33P]-ATP
[8] = target: Mitogen-activated protein kinase 10 (Homo sapiens, UniProt P53779); assay: Inhibition of human JNK3 assessed as inhibition of GST-tagged ATF2 (19 to 96) phosphorylation incubated for 10 mins prior to substrate addition measured after 30 mins by scintillation counting analysis in presence of [gamma-33P]-ATP
[9] = target: Cyclin-dependent kinase 1/cyclin B1 (Homo sapiens, UniProt P06493); assay: Inhibition of human recombinant human CDK1/GST-tagged cyclin B expressed in baculovirus infected insect cells assessed as inhibition of 6XHis-tagged retinoblastoma protein (386 to 928) phosphorylation after 30 mins by scintillation counting analysis in presence of [gamma-33P]-ATP
MAP kinase p38 = MAP kinase p38 (Homo sapiens, UniProt O15264+Q15759+Q16539+P53778); assay: Inhibition of p38 (unknown origin); assay type: protein assay
Cytochrome P450 2C9 = Cytochrome P450 2C9 (Homo sapiens, UniProt P11712); assay: Inhibition of CYP2C9 (unknown origin); assay type: ADME
Sequence of Cytochrome P450 2C9 (P11712 whole entry): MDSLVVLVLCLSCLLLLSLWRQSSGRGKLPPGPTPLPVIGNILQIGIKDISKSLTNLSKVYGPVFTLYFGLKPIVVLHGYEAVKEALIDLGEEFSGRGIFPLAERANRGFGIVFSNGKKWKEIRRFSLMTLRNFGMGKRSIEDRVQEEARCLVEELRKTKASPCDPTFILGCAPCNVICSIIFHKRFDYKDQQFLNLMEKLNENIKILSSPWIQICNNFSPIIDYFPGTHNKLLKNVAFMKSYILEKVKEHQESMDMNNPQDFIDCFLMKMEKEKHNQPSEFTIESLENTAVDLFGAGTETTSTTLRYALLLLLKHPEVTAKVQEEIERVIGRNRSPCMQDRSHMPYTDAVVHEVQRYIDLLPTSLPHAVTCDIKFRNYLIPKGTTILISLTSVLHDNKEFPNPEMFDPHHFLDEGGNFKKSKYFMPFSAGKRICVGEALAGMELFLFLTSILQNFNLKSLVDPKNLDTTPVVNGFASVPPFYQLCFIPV

Sequence of Mitogen-activated protein kinase 8 (P45983 whole entry): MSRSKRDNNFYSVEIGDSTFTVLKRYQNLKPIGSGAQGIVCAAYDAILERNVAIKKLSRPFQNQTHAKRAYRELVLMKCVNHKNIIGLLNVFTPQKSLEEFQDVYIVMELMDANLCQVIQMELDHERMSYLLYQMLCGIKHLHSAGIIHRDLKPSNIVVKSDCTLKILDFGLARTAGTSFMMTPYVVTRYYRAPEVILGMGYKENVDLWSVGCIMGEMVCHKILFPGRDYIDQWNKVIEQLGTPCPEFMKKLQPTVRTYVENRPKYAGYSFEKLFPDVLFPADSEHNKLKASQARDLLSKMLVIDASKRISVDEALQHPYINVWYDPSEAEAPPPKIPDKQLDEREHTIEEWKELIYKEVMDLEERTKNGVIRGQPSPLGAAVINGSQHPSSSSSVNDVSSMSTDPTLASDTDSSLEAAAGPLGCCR
Sequence of Cyclin-dependent kinase 4/cyclin D1 (P11802 whole entry): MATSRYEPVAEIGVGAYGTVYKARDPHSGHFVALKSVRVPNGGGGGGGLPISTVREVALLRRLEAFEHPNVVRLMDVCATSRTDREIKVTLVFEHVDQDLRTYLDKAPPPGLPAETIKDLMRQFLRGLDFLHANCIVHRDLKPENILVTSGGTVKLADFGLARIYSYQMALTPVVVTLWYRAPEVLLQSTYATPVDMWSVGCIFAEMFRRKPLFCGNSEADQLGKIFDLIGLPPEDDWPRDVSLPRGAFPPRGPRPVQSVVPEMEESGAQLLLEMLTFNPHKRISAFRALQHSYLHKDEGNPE
Sequence of Cyclin-dependent kinase 4/cyclin D1 (P24385 whole entry, further chain): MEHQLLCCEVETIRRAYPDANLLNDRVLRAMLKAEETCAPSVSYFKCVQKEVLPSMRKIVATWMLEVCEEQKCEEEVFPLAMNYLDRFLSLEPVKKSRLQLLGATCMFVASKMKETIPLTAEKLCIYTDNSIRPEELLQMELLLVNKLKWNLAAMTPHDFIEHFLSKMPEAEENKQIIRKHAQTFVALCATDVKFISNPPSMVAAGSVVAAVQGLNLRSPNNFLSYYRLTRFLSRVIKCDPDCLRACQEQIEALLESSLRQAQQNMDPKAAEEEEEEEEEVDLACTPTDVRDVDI
Sequence of Cyclin-dependent kinase 1/cyclin B1 (P06493 whole entry): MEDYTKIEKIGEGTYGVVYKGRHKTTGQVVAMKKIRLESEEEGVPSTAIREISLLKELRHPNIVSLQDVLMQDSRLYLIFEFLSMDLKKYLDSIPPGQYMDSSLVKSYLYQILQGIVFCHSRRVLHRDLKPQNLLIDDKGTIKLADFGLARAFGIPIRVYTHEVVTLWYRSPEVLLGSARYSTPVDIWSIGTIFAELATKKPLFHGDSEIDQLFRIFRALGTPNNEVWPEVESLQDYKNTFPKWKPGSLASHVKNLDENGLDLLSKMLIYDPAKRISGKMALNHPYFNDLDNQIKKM
Sequence of Cyclin-dependent kinase 1/cyclin B1 (P14635 whole entry, further chain): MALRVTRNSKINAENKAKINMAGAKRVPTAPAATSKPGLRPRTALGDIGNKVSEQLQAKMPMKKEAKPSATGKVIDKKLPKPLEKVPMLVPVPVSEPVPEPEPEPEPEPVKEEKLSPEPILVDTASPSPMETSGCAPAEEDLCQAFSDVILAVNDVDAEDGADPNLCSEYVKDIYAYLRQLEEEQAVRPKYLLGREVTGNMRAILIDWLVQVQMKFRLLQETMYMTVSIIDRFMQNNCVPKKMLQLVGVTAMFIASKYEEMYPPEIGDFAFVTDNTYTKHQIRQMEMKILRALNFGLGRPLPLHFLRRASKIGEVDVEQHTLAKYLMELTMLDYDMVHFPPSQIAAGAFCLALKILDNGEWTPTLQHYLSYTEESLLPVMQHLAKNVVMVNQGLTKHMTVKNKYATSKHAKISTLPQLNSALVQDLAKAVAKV
Sequence of Mitogen-activated protein kinase 10 (P53779 whole entry): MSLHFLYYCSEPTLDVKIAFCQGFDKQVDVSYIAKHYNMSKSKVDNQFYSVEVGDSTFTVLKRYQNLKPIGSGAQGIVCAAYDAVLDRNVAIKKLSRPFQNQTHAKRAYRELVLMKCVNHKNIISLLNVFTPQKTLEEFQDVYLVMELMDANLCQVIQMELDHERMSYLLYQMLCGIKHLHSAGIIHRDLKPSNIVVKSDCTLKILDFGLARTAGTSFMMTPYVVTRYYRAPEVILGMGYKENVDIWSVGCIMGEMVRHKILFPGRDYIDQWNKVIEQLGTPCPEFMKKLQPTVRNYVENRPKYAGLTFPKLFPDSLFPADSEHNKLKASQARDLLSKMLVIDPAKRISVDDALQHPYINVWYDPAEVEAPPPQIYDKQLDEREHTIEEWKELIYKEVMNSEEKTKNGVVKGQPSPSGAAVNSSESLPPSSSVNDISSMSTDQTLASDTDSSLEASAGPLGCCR

SMILES | microsomal CLint [1] [µL/min/mg] | Ratio IC50 [2] | IC50 [3] [nM] | IC50 [4] [nM] | IC50 [5] [nM] | IC50 [6] [nM] | Ratio IC50 (Homo sapiens) | IC50 [7] [nM] | IC50 [8] [nM] | IC50 [9] [nM] | IC50 (MAP kinase p38) [nM] | IC50 (Cytochrome P450 2C9) [nM] | IC50 (HCT-116) [nM]
O[C@H]1CC[C@H](Nc2nccc(-c3c[nH]c4ccccc34)n2)CC1 | – | – | 8200 | 140 | 720 | – | – | – | – | – | – | – | –
OCCCOc1cccc2c1cnn2-c1ccnc(N[C@H]2CC[C@H](O)CC2)n1 | – | 28 | 960 | 24 | 139 | – | – | – | – | – | – | – | –
COc1cccc2c1cnn2-c1ccnc(N[C@H]2CC[C@H](O)CC2)n1 | – | 37 | 3100 | – | – | – | – | – | – | – | – | – | –
CS(=O)(=O)N[C@H]1CC[C@H](Nc2nccc(-n3nnc4ccccc43)n2)CC1 | – | – | 1300 | 24 | 97 | 300 | 4 | 910 | 114 | 1520 | > 10000 | – | 2300
O[C@H]1CC[C@H](Nc2nccc(-c3nnc4ccccn34)n2)CC1 | – | – | 12000 | 570 | 1200 | – | – | – | – | – | – | – | –
CC(=O)N[C@H]1CC[C@H](Nc2nccc(-n3nnc4ccccc43)n2)CC1 | – | – | 1500 | 39 | 230 | 570 | 4 | – | – | – | – | 39 | 16000
CS(=O)(=O)NCCCOc1cccc2c1cnn2-c1ccnc(N[C@H]2CC[C@H](O)CC2)n1 | – | 17 | 1100 | 56 | 246 | – | – | – | – | – | – | – | –
O=C([C@H]1CC[C@H](Nc2nccc(-n3nnc4ccccc43)n2)CC1)N1CCCC1 | – | – | 3300 | 120 | 400 | > 6200 | 4 | – | – | – | – | – | > 30000
CS(=O)(=O)CCOc1cccc2c1cnn2-c1ccnc(N[C@H]2CC[C@H](O)CC2)n1 | – | 4 | 980 | 33 | 151 | – | – | – | – | – | – | – | –
O[C@H]1CC[C@H](Nc2nccc(N3CCc4ccccc43)n2)CC1 | – | – | – | 770 | 2900 | – | – | – | – | – | – | – | –
OCC(O)COc1cccc2c1cnn2-c1ccnc(N[C@H]2CC[C@H](O)CC2)n1 (stereo partly specified) | – | 5.7 | 2000 | 34 | 194 | – | – | – | – | – | – | – | –
c1ccc2c(c1)nnn2-c1ccnc(NC2CCCCC2)n1 | – | – | – | 100 | 390 | 2700 | 4 | – | – | – | – | – | –

Further compounds by falling IC50 [4], results first:

microsomal CLint [1] [µL/min/mg] | Ratio IC50 [2] | IC50 [3] [nM] | IC50 [4] [nM] | IC50 [5] [nM] | IC50 [6] [nM] | Ratio IC50 (Homo sapiens) | IC50 [7] [nM] | IC50 [8] [nM] | IC50 [9] [nM] | IC50 (MAP kinase p38) [nM] | IC50 (Cytochrome P450 2C9) [nM] | SMILES | IC50 (HCT-116) [nM]
– | – | 4900 | 19 | 76 | 1700 | 4 | – | – | – | – | – | CN(C)S(=O)(=O)N[C@H]1CC[C@H](Nc2nccc(-n3nnc4ccccc43)n2)CC1 | 22000
283 | 4.2 | 1400 | 16 | 51 | – | – | – | – | – | – | – | CS(=O)(=O)CCCOc1cccc2c1ccn2-c1ccnc(N[C@H]2CC[C@H](C(=O)N3CCC(F)(F)CC3)CC2)n1 | –
175 | 2.5 | 590 | 14 | 64 | – | – | – | – | – | – | – | CS(=O)(=O)CCCOc1cccc2c1ccn2-c1ccnc(N[C@H]2CC[C@H](C(=O)N3CC[C@@H](F)C3)CC2)n1 | –
609 | 4.6 | 580 | 14 | 57 | – | – | – | – | – | – | – | CCN(CC)C(=O)[C@H]1CC[C@H](Nc2nccc(-n3ccc4c(OCCCS(C)(=O)=O)cccc43)n2)CC1 | –
– | 147 | > 30000 | 12 | 79 | – | – | – | – | – | – | – | CCCOc1cccc2c1cnn2-c1ccnc(N[C@H]2CC[C@H](O)CC2)n1 | –
19 | 2.6 | 1100 | 9.7 | 47 | – | – | – | – | – | – | – | CS(=O)(=O)CCCOc1cccc2c1ccn2-c1ccnc(N[C@H]2CC[C@H](C(=O)N3CC[C@@H](O)C3)CC2)n1 | –
141 | 2.9 | 1400 | 4.7 | 28 | – | – | – | – | – | – | – | COC1CCN(C(=O)[C@H]2CC[C@H](Nc3nccc(-n4ccc5c(OCCCS(C)(=O)=O)cccc54)n3)CC2)CC1 | –
– | 6.3 | 350 | 4 | 27 | – | – | – | – | – | – | – | CC(C)(O)[C@H]1CC[C@H](Nc2nccc(-n3ccc4c(OCCCS(C)(=O)=O)cccc43)n2)CC1 | –
– | 18 | 240 | 4 | 21 | – | – | – | – | – | – | – | CC(C)(O)[C@H]1CC[C@H](Nc2nccc(-n3ncc4c(OCCCS(C)(=O)=O)cccc43)n2)CC1 | –
